Assay outcomes: PubChem BioAssay, several laboratories
STAT3 activator – IL-6 driven STAT3 reporter potentiators, primary screen, U3A cells, luciferase, luminescence, MLSCN library. IL-6 STAT3-luciferase reporter; 100% = signal with IL-6 EC80 alone. activation (% of control), % at 5.6 µM. hit rate 0.91% among 190,000. AID 871, 2007;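 active = activation above the screen-wide mean of compound activation plus 3 SD, cut at about 130% in these data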;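 also: 0% = background luminescence of wells with medium and substrate only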
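Material: STAT1-lacking human U3A cells, STAT3 luciferase reporter | Benchmarks: IL-6-only wells as 100% reference | Probe or stimulus: IL-6 (33 ng/mL) | Timing: Compound 1 h, then IL-6 6 h at 37 °C | Detection: Luminescence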
PolyA inhibitor – polyadenylation inhibitors in yeast reporter cells, primary screen, luminescence, S. cerevisiae. S. cerevisiae SKY197-pL101 polyadenylation reporter, beta-gal luminescence; efflux-impaired pdr1/pdr3 knockout yeast; score 100 = 6 SD above DMSO. activity score, % at 12 µM. AID 1875, 2009. hit rate 0.02% among 300,000;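 active = lowest replicate activity score at least 50, where 100 means six control SD above control mean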;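 also: yeast exposed to compound for 9 h at 30 °C; higher score means more reporter readthrough which indicates perturbed polyadenylation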
HSF1 inh – HSF1 inhibitors in luciferase reporter cells, primary screen, cell-based, NIH3T3, luminescence. NIH3T3-HGL HSE-luciferase, MG132-induced, luminescence 8 h; hits give low values. activity change, negative = inhibition, % at 7.5 µM (by protocol). hit rate 0.77% among 300,000. AID 2098, 2009;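 active = more than half of replicate wells show activity change below -50%, luminescence cut by over half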;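 also: luciferase reports HSF-1 transcriptional activity via heat shock element; 0% = median of DMSO wells and -100% = zero luminescence signal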
PERK inh – block of dimerizer-induced PERK translation repression, primary screen, PERK inhibitor project, CHO PERK-DD cells, SEAP luminescence, HTS. AID 1416, 2008. inhibition, % at 5.6 µM. CHO PERK-DD fusion, SEAP luminescence translation reporter. hit rate 0.17% among 220,000;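 active = inhibition above the mean inhibition of all tested compounds plus 3 SD, set separately per screening campaign, cut at about 2.9% in these data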;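 also: PERK kinase domain activated by AP20187 dimerizer at 100 nM; 0% = DMSO with dimerizer and 100% = rapamycin at 8.4 µM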
Target sequence (Q9NZJ5 whole entry, looked up, the tested form may be a part): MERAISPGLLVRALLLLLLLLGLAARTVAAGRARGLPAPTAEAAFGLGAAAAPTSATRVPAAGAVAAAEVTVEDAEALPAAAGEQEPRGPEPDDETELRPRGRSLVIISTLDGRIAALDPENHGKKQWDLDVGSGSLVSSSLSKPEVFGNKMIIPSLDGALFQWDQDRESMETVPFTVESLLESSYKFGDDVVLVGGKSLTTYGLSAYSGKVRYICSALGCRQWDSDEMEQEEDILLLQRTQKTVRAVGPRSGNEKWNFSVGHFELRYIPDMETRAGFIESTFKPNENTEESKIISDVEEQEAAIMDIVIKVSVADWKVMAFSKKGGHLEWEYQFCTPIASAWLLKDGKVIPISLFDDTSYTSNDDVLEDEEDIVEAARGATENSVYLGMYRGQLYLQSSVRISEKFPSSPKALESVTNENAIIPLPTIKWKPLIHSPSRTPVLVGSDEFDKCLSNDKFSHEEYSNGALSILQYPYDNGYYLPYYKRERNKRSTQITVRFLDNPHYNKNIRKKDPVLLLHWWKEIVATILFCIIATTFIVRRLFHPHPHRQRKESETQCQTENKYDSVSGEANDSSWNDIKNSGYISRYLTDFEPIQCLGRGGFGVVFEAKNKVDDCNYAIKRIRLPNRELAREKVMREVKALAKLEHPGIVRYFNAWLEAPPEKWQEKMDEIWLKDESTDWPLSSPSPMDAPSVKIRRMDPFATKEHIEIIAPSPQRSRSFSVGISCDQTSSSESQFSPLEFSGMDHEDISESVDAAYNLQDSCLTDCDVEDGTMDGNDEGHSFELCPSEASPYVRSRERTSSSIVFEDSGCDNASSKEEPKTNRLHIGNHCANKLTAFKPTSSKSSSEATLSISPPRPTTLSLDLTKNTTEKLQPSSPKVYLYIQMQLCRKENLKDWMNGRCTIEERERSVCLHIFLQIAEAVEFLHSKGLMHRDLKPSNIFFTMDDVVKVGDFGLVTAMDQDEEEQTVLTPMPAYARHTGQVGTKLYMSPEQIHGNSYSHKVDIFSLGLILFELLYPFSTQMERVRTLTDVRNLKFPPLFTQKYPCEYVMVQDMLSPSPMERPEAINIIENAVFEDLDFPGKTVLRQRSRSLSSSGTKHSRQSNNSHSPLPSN
Hsp70 activator – Hsp70 transcriptional activators, primary screen, cell-based, HeLa, Hsp70 promoter luciferase, luminescence, 10 µM. HeLa Hsp70 promoter luciferase reporter; scaled: vehicle 0, proteasome-inhibitor control 100%. activation, % at 10 µM. hit rate 0.04% among 200,000. AID 1203, 2008;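 active = activation above the mean across all tested compounds plus 3 SD, cutoff set per campaign, cut at about 5.5% in these data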;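 also: 100% = MG132 at 30 µM as the positive control and 0% = DMSO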
AHR activator – AHR activators, primary screen, cell-based, luminescence, luciferase reporter, human | Aryl hydrocarbon receptor (Homo sapiens), P35869 | AHR-responsive luciferase reporter cells | activation, % at 5 µM | hit rate 2.5% among 320,000 | AID 2796, 2010; in the data active = activation above about 47%;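 also: 0% = vehicle wells and 100% = reference agonist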
The depositor's hits bear a star; · = no result given. A selection: hits, their analogues and other compounds. The true share with any hit is near 3.6%.

SMILES	STAT3 activator	PolyA inhibitor	HSF1 inh	PERK inh	Hsp70 activator	AHR activator
Cc1cccc(NC(=O)c2cnc3ccccn3c2=O)c1	74	·	·	3.1*	0	·
O=C(CN1CCc2ccccc21)NC(=O)NCc1ccco1	135*	-16	3	0	0	14
O=C1CCC(=O)N1c1ccc(-c2nc3ccccc3s2)cc1	26	4	-72*	0	0	9
Cc1cc(Cl)cc(C)c1OCCCCn1ccnc1	108	-7	4	0	0	18
CCCC(=O)Oc1ccc(-c2nccc(C(OC)OC)n2)cc1	99	15	-2	2	0	3
COc1ccccc1NC(=O)C(C)OC(=O)c1nc2nc(C)cc(C)n2n1 (configuration not stated)	·	-1	-8	·	·	0
Cc1ccc(-n2c(=S)[nH]c3c(oc4ccccc43)c2=O)cc1C	99	-22	-34	1	0	14
Cc1oc2ccc(OS(C)(=O)=O)cc2c1C(=O)OC(C)C	101	-16	-4	0	0	2
O=C(CN1C(=O)COc2ccc(S(=O)(=O)N3CCOCC3)cc21)NCc1ccccn1	·	-1	2	3.5*	·	-3
C/C(=N\NC(=O)c1ccc([N+](=O)[O-])cc1Cl)c1ccccc1	110	-8	-4	1	0	12
CCOC(=O)c1c2n(c3ccc(OC(C)=O)cc13)CCC2	88	22	2	1	0	48*
COc1ccc(C)cc1Nc1n[n+](-c2ccccc2)c(-c2ccc(C(=O)O)cc2)s1	·	26	-1	·	·	48*
COc1cc(/C=N/Nc2ccccn2)ccc1OCC(C)C	109	-12	17	1	0	71*
COc1cccc(CN(C)C(=O)COc2ccc(C(=O)c3ccc(Cl)cc3)cc2)c1OC	·	-3	1	·	·	-1
COc1cc(OC)nc(Oc2ccccc2C(=O)Oc2ccc(Cl)cc2)n1	96	-5	-86*	0	0	2
COc1ccc(Cl)cc1Nc1nc(-c2sc(NC(=O)C(C)(C)C)nc2C)cs1	76	-12	-2	-1	0	16
COc1cc(NC(=O)c2ccc(Cl)cc2)c(Cl)cc1NC(=O)c1cccnc1	·	1	1	·	·	53*
Cc1c(Cl)cccc1S(=O)(=O)Nc1ccnn1C	·	-9	-31	2	·	1
CC(C)CCN1CC(=O)N2[C@@H](Cc3c([nH]c4ccccc34)C2(C)C)C1=O	·	-19	0	·	·	·
CCCn1c(NC(=O)c2ccccc2Br)nc2ccccc21	95	-14	2	0	0	47*
CC(=O)Nc1ccc(NC(=O)/C=C/c2cccc(C(F)(F)F)c2)cc1	72	5	-9	1	0	7
Cc1cc(C(F)(F)F)nc(CCNC(=O)C2CCC(=O)N(Cc3cccc(F)c3)C2)n1 (configuration not stated)	·	-7	-8	·	·	-3
Clc1ccccc1OCCCCn1ccnc1	100	-6	6	1	0	74*
CCCCN(C(=O)c1cnccn1)c1c(N)n(CCC)c(=O)[nH]c1=O	·	·	·	·	·	0
O=C(NNC(=O)C1CCCN(S(=O)(=O)c2ccc3ccccc3c2)C1)C1CC1 (configuration not stated)	98	2	3	4.3*	0	·
SMILES	STAT3 activator	PolyA inhibitor	HSF1 inh	PERK inh	Hsp70 activator	AHR activator
O=C(O)c1ccc(N/N=C/c2ccc3c(c2)OCO3)cc1	34	-1	-71*	1	0	-6
c1ccc2c(c1)nc(N1CCCCCC1)c1ccccc12	·	-20	-6	0	·	0
COc1ccccc1-n1ccnc(SCC(=O)NCCc2ccccc2)c1=O	·	8	7	·	·	2
COc1ccc(C(=O)Nn2c(SCC(=O)c3ccc(Cl)cc3)nc3ccccc3c2=O)cc1	82	12	-71*	0	0	2
Cc1nn(Cc2ccc(F)cc2)c(Cl)c1/C=N/NC(=O)c1cccnc1	97	13	·	-1	0	52*
NNC(=O)c1oc2nc(-c3cccs3)cc(-c3ccco3)c2c1N	·	6	-1	·	·	48*
COc1ccccc1-c1cc(-c2cc(Cl)ccc2O)n[nH]1	117	-19	1	0	0	32
CC(C)c1ccc(-n2cnn(-c3ncccc3[N+](=O)[O-])c2=O)cc1	105	3	26	1	0	51*
Cc1ccc(NC(=O)OCC(F)(F)C(F)F)cc1NC(=O)OCC(F)(F)C(F)F	108	7	2	1	0	55*
CSc1cccc(NS(=O)(=O)c2cc(Br)cnc2N)c1	·	-15	-61*	·	·	-1
Cc1cccn2c(=O)c(C=O)c(N3CCC4(CC3)OCCO4)nc12	·	8	1	1	·	23
O=C(Oc1oc(-c2ccco2)nc1C=Nc1ccccc1)c1ccoc1	100	0	-81*	0	0	-4
CC(=O)N1CCN(c2ccc(NC(=O)c3ccc([N+](=O)[O-])o3)cc2Cl)CC1	·	-7	-88*	·	·	-4
NC(=O)c1cc(Cl)ccc1OCC(=O)Nc1ccc2c(c1)OCO2	·	·	·	·	·	51*
Cc1cccc(-n2c(=O)[nH]c3c(C(N)=O)nc(CC(C)C)nc32)c1	109	11	9	2	0	30
Cc1nn(Cc2ccc(F)cc2)c(Cl)c1/C=N/NC(=O)c1ccccc1	92	5	5	1	0	15
CCn1c(SCC(=O)Nc2ccc(C(C)=O)cc2)nc2c([nH]c3ccccc32)c1=O	·	-21	30	·	·	31
Cc1cc(N/N=C/c2ccc3c(c2)OCO3)nc2ccccc12	·	-3	9	-2	·	11
Nc1ccccc1Oc1ncc(C(F)(F)F)cc1Cl	100	-15	6	2.9*	0	1
O=[N+]([O-])c1ccc(C2Nc3cccc4cccc(c34)N2)cc1	134*	-8	·	0	0	19
COc1ccc(S(=O)(=O)NCC2CCC(C(=O)NCC(OC)OC)CC2)cc1 (configuration not stated)	113	7	-3	3.2*	0	2
CC(CCc1ccccc1)NS(=O)(=O)c1ccccc1Cl (configuration not stated)	·	-10	-1	·	·	0
C[n+]1c(/C=C/c2ccc3c(c2)OCO3)ccc2ccccc21	94	14	-72*	0	0	9
O=C(Nc1ccccc1C(=O)Nc1ccc(F)cc1)c1ccco1	·	-12	-1	·	·	172*
CN(Cc1ccc(C(C)(C)C)cc1)C(=O)c1ccc2c(=O)n3c(nc2c1)CCC3	·	3	-3	·	·	-1
Cc1ccc(OCC(=O)NNC(=O)CCc2ccccc2)c(Br)c1	·	-2	6	·	·	2
c1ccc(-[n+]2nc(Nc3cccc4ccccc34)sc2-c2c3ccccc3cc3ccccc23)cc1	·	·	·	·	·	62*
